Columns and labels:
[1] = tested on: U87MG cells with transferrin receptors blocked by excess T7-PEG4-N3; assay: T7 competition assay: transferrin receptor blocking studies; format: cell-based; details: Homo sapiens, U-87 MG, read-out: IC50 at 72 h in TfR-blocked U87MG cells
How it was run: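 U87MG cells were seeded at 1 × 10^4/well and grown 24 h. Medium was replaced with medium containing a 10-fold molar excess of azido-PEG4-T7 peptide relative to conjugate for 1 h. Cells were then exposed to 5–160 nM test compound. Controls were medium, 0.05% DMSO and peptide alone. XTT read-out at 72 h, A450 relative to controls, n = 4. IC50 from concentration–response curve fit.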

U87MG cells = assay: XTT cytotoxicity assay; format: cell-based, Human; details: for cytotoxicity on U87MG cells at 24 h: XTT assay, 24 h exposure, 5-160 nM, n = 4
How it was run: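 U87MG cells were kept in EMEM with 10% FBS and 1% penicillin–streptomycin at 37 °C, 5% CO2. Cells were seeded at 1 × 10^4/well and treated after 24 h with 5–160 nM test compound at 37 °C. At 24 and 72 h, XTT with electron coupling reagent was added for 3 h, then A450 was read. Values were normalized to untreated cells. Controls were 0.05% DMSO and medium. Mean ± SD, n = 4. IC50 from concentration–response curve fit.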

[2] = cited from earlier work
[3] = Control incubation in enzyme-free reaction buffer pH 6.0; format: physicochemical; details: enzyme free buffer pH 6.0, 37 °C, 24 h, 183 μM conjugate, RP-HPLC, n = 3
How it was run: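 Enzyme-free control run alongside the cathepsin B cleavage assay. Reaction buffer was 150 mM sodium acetate, 12 mM EDTA and 24 mM DTT, pH 6.0. Conjugate was added from a DMSO stock to 183 μM final and incubated at 37 °C. Aliquots were taken over 0–24 h for RP-HPLC. Peak areas at the retention times of pure drug and conjugate tracked conjugate loss and free drug appearance.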

[4] = Stability in phosphate buffer saline pH 7.4; format: physicochemical; details: PBS pH 7.4 with 2% DMSO, 196 μM conjugate, 37 °C, 0-24 h, HPLC, n = 3
How it was run: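 Conjugate in PBS pH 7.4 with 2% DMSO, 196 μM final, held at 37 °C. Aliquots were withdrawn at time points over 0–24 h and analysed by HPLC. Results were plotted as areas of intact conjugate and of released free drug over time (n = 3).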

TfR = details: cited from earlier work

Row | Compound | IC50 [1] | IC50 (U87MG cells; Homo sapiens, U-87 MG, 72 h, read-out: IC50 on U87MG cells at 72 h) | cytotoxicity on U87MG cells at 24 h (U87MG cells) | potency compared to irinotecan [2] | release of free SN-38 in enzyme free buffer [3] | stability in phosphate-buffered saline [4] | binding affinity for TfR relative to Tf (TfR)
1 | CCc1c2c(nc3ccc(O)cc13)-c1cc3c(c(=O)n1C2)COC(=O)[C@]3(O)CC [SN-38, 7-Ethyl-10-hydroxycamptothecin] | 27.6 nM | 26.4 nM | did not exert pronounced cytotoxicity | 100–1000 times | – | – | –
2 | CCc1c2c(nc3ccc(OCc4ccc(NC(=O)[C@H](C)NC(=O)[C@@H](NC(=O)CCCCCNC(=O)COCCOCCOCCNC(=O)CCCCC(=O)N5Cc6ccccc6-c6c(nnn6CCOCCOCCOCCOCCC(=O)N[C@@H](Cc6c[nH]cn6)C(=O)N[C@@H](C)C(=O)N[C@H](C(=O)N[C@@H](Cc6ccc(O)cc6)C(=O)N6CCC[C@H]6C(=O)N[C@@H](CCCNC(=N)N)C(=O)N[C@@H](Cc6c[nH]cn6)C(=O)O)[C@@H](C)CC)-c6ccccc65)C(C)C)cc4)cc13)-c1cc3c(c(=O)n1C2)COC(=O)[C@]3(O)CC [Compound T7-SN-38] | – | – | did not exert pronounced cytotoxicity | – | No free SN-38 was observed | very minimal decomposition or cleavage | –
3 | His-Ala-Ile-Tyr-Pro-Arg-His [T7 peptide] | – | – | – | – | – | – | comparable to that of Tf

From paper PMC10795035 (ACS Omega, 2024)
